Results published in ChEMBL document CHEMBL1145067, “3'-C-branched-chain-substituted nucleosides and nucleotides as potent inhibitors of Mycobacterium tuberculosis thymidine monophosphate kinase” (J Med Chem, 2003).

Key:
[1] = biological target: Thymidylate kinase (Homo sapiens) (UniProt P23919); assay: In Vitro inhibition of […] (TMPKh); No inhibition at 4000 uM
Thymidylate kinase = biological target: T1, Thymidylate kinase (Mycobacterium tuberculosis, UniProt P9WKE1); assay: In Vitro inhibition of Thymidine […] Kinase of Mycobacterium tuberculosis (TMPKm)
T1 sequence (P9WKE1 whole entry): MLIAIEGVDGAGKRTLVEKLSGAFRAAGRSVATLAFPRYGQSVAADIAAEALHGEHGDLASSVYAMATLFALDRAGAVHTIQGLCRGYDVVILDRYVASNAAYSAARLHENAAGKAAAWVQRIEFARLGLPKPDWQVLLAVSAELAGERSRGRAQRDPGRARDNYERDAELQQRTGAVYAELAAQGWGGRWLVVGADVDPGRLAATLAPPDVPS
Outline: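 Recombinant TMPKmt or human TMPKh overexpressed in E. coli. ATP was fixed at 0.5 mM and dTMP at 0.05 mM; analogues were varied over 0.01–4 mM.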

[2] = ratio of Ki (Km TMPKh / Ki TMPKmt) was determined
[3] = ratio of Ki (Ki TMPKh / KiTMPKmt) was determined
[4] = ratio of Km (Km TMPKh / Km TMPKmt) was determined

Sequence of Thymidylate kinase (Homo sapiens) (P23919 whole entry, looked up): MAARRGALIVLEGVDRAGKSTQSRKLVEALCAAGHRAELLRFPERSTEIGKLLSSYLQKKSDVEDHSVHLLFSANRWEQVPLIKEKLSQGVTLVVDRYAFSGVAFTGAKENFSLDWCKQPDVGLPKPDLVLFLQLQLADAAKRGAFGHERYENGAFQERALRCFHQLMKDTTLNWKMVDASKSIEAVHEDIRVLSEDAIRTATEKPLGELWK

Structure (SMILES) | Ki (Thymidylate kinase) [µM] | SI [3] | further results
Cc1cn([C@@H]2O[C@H](CO)[C@@H](CN=[N+]=[N-])[C@H]2O)c(=O)[nH]c1=O | 770 | – | NI [1]: No inhibition at 4000 uM
Cc1cn([C@H]2C[C@H](N=[N+]=[N-])[C@@H](COP(=O)(O)O)O2)c(=O)[nH]c1=O | – | – | SI [2]: 1.2
Cc1cn([C@H]2C[C@H](CN=[N+]=[N-])[C@@H](CO)O2)c(=O)[nH]c1=O | 40 | 26 | –
Cc1cn([C@H]2C[C@H](CF)[C@@H](CO)O2)c(=O)[nH]c1=O | 45 | 21.6 | –
Cc1cn([C@H]2C[C@H](CO)[C@@H](COP(=O)(O)O)O2)c(=O)[nH]c1=O | 29 | 1.5 | –
Cc1cn([C@@H]2O[C@H](COP(=O)(O)O)[C@@H](CN)[C@H]2O)c(=O)[nH]c1=O | 315 | 0.9 | –
Cc1cn([C@@H]2O[C@H](CO)[C@@H](CN)[C@H]2O)c(=O)[nH]c1=O | 393 | 0.3 | –
Cc1cn([C@H]2C[C@H](CN)[C@@H](CO)O2)c(=O)[nH]c1=O | 57 | 3.9 | –
Cc1cn([C@H]2C[C@H](CN)[C@@H](COP(=O)(O)O)O2)c(=O)[nH]c1=O | 10.5 | 0.4 | –
Cc1cn([C@H]2C[C@H](N=[N+]=[N-])[C@@H](CO)O2)c(=O)[nH]c1=O [ZIDOVUDINE] | 28 | – | –
Cc1cn([C@H]2C[C@H](CN=[N+]=[N-])[C@@H](COP(=O)(O)O)O2)c(=O)[nH]c1=O | 12 | 2.7 | –
Cc1cn([C@H]2C[C@H](O)[C@@H](COP(=O)(O)O)O2)c(=O)[nH]c1=O | – | – | SI [4]: 1.1
Cc1cn([C@H]2C[C@H](CF)[C@@H](COP(=O)(O)O)O2)c(=O)[nH]c1=O | 15 | 2.7 | –
Cc1cn([C@H]2C[C@H](CO)[C@@H](CO)O2)c(=O)[nH]c1=O | 41 | 10 | –
Cc1cn([C@@H]2O[C@H](COP(=O)(O)O)[C@@H](CN=[N+]=[N-])[C@H]2O)c(=O)[nH]c1=O | 116 | – | –
Cc1cn([C@H]2C[C@H](CCO)[C@@H](CO)O2)c(=O)[nH]c1=O | 156 | – | –
